ABCB1 inh = ABCB1 efflux pump inhibitors, primary screen, cell-based, multiplex, flow cytometry, ABCG2 counter-screen; CCRF-Adr cells, JC-1 efflux; inhibition, % at 6.6 µM; 190,000 tested, 0.067% active; in the data active = inhibition above about 40%;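 note: higher value means more JC-1 retained so stronger ABCB1 efflux block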
GSH fluor = compound fluorescence on glutathione beads, profiling panel, artefact control, biophysical, 488/530 nm, flow cytometry. GSH beads flow cytometry, compound fluorescence 488/530 nm; hits give high values. fluorescence (KMESF) at 10 µM. 190,000 tested, 0.25% active; in the data active = fluorescence above about 89;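 note: glutathione beads carrying GST-tagged Bcl family fusion proteins plus one bare bead set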
DTT redox prof = compounds producing H2O2 with reducing agent – biochemical, NIH compound library profiling, artefact control for MLSCN library redox annotation, primary screen | DTT-dependent redox cycling H2O2, phenol red/HRP absorbance; 100% = 100 µM peroxide control, 0% = buffer | activation, % at 10 µM | 200,000 tested, 0.03% active | AID 878, 2007;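 active = activation of at least 50% relative to the plate's high and low controls in the primary single-dose screen; inactive = activation below 50%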;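 note: compound incubated with DTT at 0.8 mM final as the reducing agent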
ABCG2 block = ABCG2 efflux pump inhibitors, primary screen, multiplex with ABCB1, IgMXP3 cells, flow cytometry; JC-1 efflux; inhibition, % at 6.6 µM; 190,000 tested, 0.1% active;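 active = inhibition above 80%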
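Assay system – ABCG2 IgMXP3 and barcoded ABCB1 CCRF-Adr cell mix · Input – 3 million cells/mL in well · Reagent – JC-1 fluorescent substrate · Compound – single test compound dose, 6.6 µM final · Timing – 10 min exposure at 25 °C with rotation, no wash · Detection – flow cytometry of retained JC-1 fluorescence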
Avidin bead fluor = green autofluorescence of compounds with avidin beads – biophysical, 488/530 nm, flow cytometry, artefact control, profiling panel | 220,000 tested, 0.38% active | fluorescence (KMESF) at 10 µM | AID 1775, 2009 | compound fluorescence 488/530 nm; hits give high values; in the data active = fluorescence above about 47
Large screens that a line does not name were inactive. Hits are enriched below; roughly 0.72% of the tested compounds scored in any of these assays.

O=C(CNC(=O)/C(=C\c1ccc(F)cc1)NC(=O)c1ccccc1)OCc1ccccc1	Avidin bead fluor 199
CCOC(=O)c1c(-c2ncc(C(F)(F)F)cc2Cl)noc1C	none
Cc1ccsc1C(=O)OCC(=O)N1CCc2ccccc2C1	none
Cc1ccc(S(=O)(=O)N(CCCO)CC(O)CON=C2c3ccccc3-c3ccccc32)cc1 (stereo not given)	none
COc1ccc(-c2nnc(SCC(=O)Nc3cc(C)on3)o2)cc1	none
CSc1ccc(C(=O)C2CCCN(S(=O)(=O)c3c(C)noc3C)C2)cc1 (stereo not given)	none
Cc1c(/C=N\NC(=O)c2csc3ccccc23)cnn1C	Avidin bead fluor 54
CCOCCOC(=O)CCSc1n[nH]c(=O)[nH]c1=O	none
O=C(NNC(=S)Nc1ccc(Br)cc1Cl)c1ccncc1	Avidin bead fluor 90
CC1CCN(CCCNC(=O)c2ccc3c(Cl)c4c(nc3c2)CCCC4)CC1	none (no result: ABCB1 inh, GSH fluor, DTT redox prof, ABCG2 block)
O=C(CN(Cc1ccccc1)S(=O)(=O)c1ccc2c(c1)OCCO2)Nc1ccc2c(c1)OCCO2	Avidin bead fluor 95
CCOC(=O)N1CCC(NC(=O)c2ccc(CNS(=O)(=O)c3ccc(F)cc3)cc2)CC1	Avidin bead fluor 61
COc1ccc(/C=C/C(=O)c2ccccc2)cc1COc1ccccc1F	Avidin bead fluor 90
CC(=O)C1=C(O)C(=O)N(Cc2ccccc2)C1c1cccs1 (stereo not given)	Avidin bead fluor 171
O=C(COC(=O)c1cccnc1)Nc1ccccc1	none
O=C(Nc1ccccc1Oc1ccccc1)C1CCCC1	none
Cc1ccc(NC(=O)CCNS(=O)(=O)c2ccc3c(c2)c(=O)n(C)c(=O)n3C)cc1C	none
COC(=O)c1cccc(NC(=O)NC23CC4CC(CC(C4)C2)C3)c1	GSH fluor 243
O=C1NC(=S)S/C1=C/c1ccc(N2CCOCC2)o1	none
COc1ccc2nc(SCC(=O)Nc3ccccc3C#N)[nH]c2c1	none
COc1ccc(NC(=O)CSc2nnc(NC(C)=O)s2)c([N+](=O)[O-])c1	none
COC(=O)c1nnn(-c2nonc2N)c1CSc1nnc(N)s1	none
Nc1c(C(=O)NCc2ccco2)sc2nc(N3CCOCC3)c3c(c12)CCCC3	Avidin bead fluor 62
CC(=O)Nc1ccc(C(=O)OC2CCCCC2=O)cc1 (stereo not given)	GSH fluor 280
CCCSc1cc(N2CCOCC2)nc(-c2ccccc2Cl)n1	none
CC(C)C(OC(=O)c1cccc(S(=O)(=O)NCC(F)(F)F)c1)C(=O)NC(N)=O (stereo not given)	none
CC(Oc1ccccc1)C(=O)OCC(=O)NC(=O)NCc1ccco1 (stereo not given)	GSH fluor 267
Cc1ccc(C2=N/C(=C/N3CCOCC3)C(=O)O2)cc1	none
COc1ccc(NC(=O)CC(=O)Nc2ccc(OC)cc2OC)c(OC)c1	Avidin bead fluor 79
FC(F)Oc1ccc(NC(=S)NCCc2ccccn2)cc1	none
COc1ccc(-n2c(C)cc(C(=O)CSc3nn4c(=O)c(C(C)(C)C)nnc4s3)c2C)cc1	Avidin bead fluor 57
COc1ccc(C2CC(c3ccccc3)=NN2C(=O)COC(=O)C2(C)CC2(Cl)Cl)cc1 (stereo not given)	none
CCOc1ccc(NC(=O)CSc2nnc(CNC(=O)c3ccco3)o2)cc1	none
COc1ccccc1NC(=O)Nn1cnnc1	GSH fluor 242
O=C(Cc1ccccc1)N/N=C/c1cccs1	none
COc1ccc(Cn2c(CCC(=O)Nc3ccc(C)cc3)nc3cccnc32)cc1	Avidin bead fluor 53
CC1SC(c2ccc(Cl)cc2)NC1=O (stereo not given)	none
CC(=O)N1CCC(N(CCCOC(C)C)C(=O)Nc2ccc(C)c(C)c2)CC1	none
CC(O)c1cccc(NC(=O)CCCc2ccccc2)c1 (stereo not given)	none
COc1cccc(NC(=O)[C@H](C)NC(=O)C2CCN(S(=O)(=O)c3ccc(C)cc3)CC2)c1	none (no result: ABCB1 inh, GSH fluor, DTT redox prof, ABCG2 block)
